Source: PubChem BioAssay
Furin inhibitor – blocks human furin protease activity. P09958. purified furin, fluorogenic substrate cleavage. inhibition, % at 20 µM or 30 µM. 220,000 tested, 0.061% active; in the data active = inhibition above about 25%
Target sequence (P09958 108-714 limits assumed): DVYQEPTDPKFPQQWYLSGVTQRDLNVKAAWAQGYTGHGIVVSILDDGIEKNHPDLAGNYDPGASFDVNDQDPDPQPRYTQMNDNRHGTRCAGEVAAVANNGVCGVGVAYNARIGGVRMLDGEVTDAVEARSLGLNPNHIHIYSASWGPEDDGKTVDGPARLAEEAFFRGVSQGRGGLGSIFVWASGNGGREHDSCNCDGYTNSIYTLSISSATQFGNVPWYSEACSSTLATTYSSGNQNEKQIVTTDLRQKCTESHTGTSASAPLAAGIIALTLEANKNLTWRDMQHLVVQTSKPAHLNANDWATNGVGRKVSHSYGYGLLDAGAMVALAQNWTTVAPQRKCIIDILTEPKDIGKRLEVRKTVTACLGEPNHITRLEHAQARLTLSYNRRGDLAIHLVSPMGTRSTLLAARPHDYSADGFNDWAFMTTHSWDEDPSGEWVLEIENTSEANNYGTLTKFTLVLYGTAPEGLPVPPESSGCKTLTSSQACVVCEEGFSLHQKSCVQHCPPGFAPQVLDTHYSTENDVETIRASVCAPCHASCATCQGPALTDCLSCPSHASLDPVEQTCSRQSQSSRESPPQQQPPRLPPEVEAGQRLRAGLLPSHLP
HSV replic up – increases HSV replication in cells; HSV replication augmentation in cells, fold increase; maximum fold increase; 220,000 tested, 0.005% active; AID 1956; in the data active = maximum fold increase above about 1.5; inconclusive = no clear call, values can overlap the other calls; tested in PC3 cells
Ins promoter up – MIN6 insulin promoter up-regulation | 190,000 tested, 0.3% active | z-score at 5 µM | MIN6 insulin promoter-GFP reporter, high-content imaging; hits give high values;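 active = z-score above 3 at 5 µM with at least 500 cells counted in the well; inconclusive = wells under 500 cells, flagged as cytotoxic or low count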
Autophagy mod – autophagy modulation, high-content screen; 190,000 tested, 0.98% active; calls only at 10 µM (by protocol); MEF GFP-LC3 puncta imaging; test concentration mostly 10 µM;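 active = percentage of spot-positive cells more than 3 SD above its plate mean, without a fluorescence outlier flag or 80% toxicity; inconclusive = no clear call, values can overlap the other calls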;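 also: spot-positive cell cutoff set from DMSO-treated cells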
Dynein transport – dynein cargo transport inhibition; z-score, hits read low; 3617.4 mouse cells, GR-EGFP nuclear translocation imaging; test concentration mostly 20 µM; stimulated with dexamethasone, 1 µM; hits give low values; 220,000 tested, 0.47% active; AID 1381;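 active = plate z-score of nuclear minus cytoplasmic receptor signal below a set negative limit, without overly bright fluorescence or cell loss, cut at about -3.5 in these data, passing the limit was not always enough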;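 also: z-score of nuclear minus cytoplasmic ring GR-EGFP intensity difference per well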
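Medium: Induction medium lacking tetracycline, stripped serum | Probe or stimulus: 1.0 µM final dexamethasone stimulus | Schedule: 48 h induction, then 1 h compound, then 30 min agonist, 37 °C | Signal: Automated 10x imaging of fixed Hoechst-stained cells | Evaluation: Per-cell GR-EGFP intensity, nucleus versus surrounding cytoplasmic ring, well-averaged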
Insulin prom inh – TRM-6 insulin promoter activity inhibition; TRM-6 cells, insulin promoter-eGFP reporter, imaging; reporter expression induced with tamoxifen; 130,000 tested, 0.9% active; AID 1273; inhibition, % at 2 µM;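 active = inhibition above the mean plus 3 SD, with well images judged a real hit on visual review, cut at about 60% in these data, passing the limit was not always enough; inconclusive = inhibition over the cutoff but images rejected on review; inactive = inhibition not above the cutoff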
Dynein inh conf – dynein cargo transport inhibition, confirmation | calls only at 20 µM | 3617.4 GR-EGFP nuclear translocation imaging, dexamethasone-induced | shares compounds with Dynein transport | AID 463116 | 1,000 tested, 69% active;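 active = inhibition of receptor movement into the nucleus at or above a set limit in both runs, with normal cell brightness and cell count; inconclusive = limit reached in only one run, brightness and count normal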;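 also: dexamethasone at 1 µM final in well for 30 min; nuclear minus cytoplasmic GR-EGFP mean intensity difference in channel 2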
Starred values were filed as active, the others as inactive; i = inactive; ? = inconclusive; nt = not tested or not shown; + = active, no number. Only some compounds are listed: those with a hit (about 2% of all), similar ones and a draw of the others.

SMILES | Furin inhibitor | HSV replic up | Ins promoter up | Autophagy mod | Dynein transport | Insulin prom inh | Dynein inh conf
CS(=O)(=O)c1ccc(C(=O)OCc2nnc(-c3ccccc3)o2)cc1[N+](=O)[O-] | -7 | i | 0.26 | i | -6.6* | -8 | +
Cc1nn(Cc2ccccc2Cl)c(C)c1C(=O)NCCN1C(=O)S/C(=C\c2ccccc2)C1=O | 1 | i | 0.09 | i | -0.63 | -23 | nt
O=[N+]([O-])c1cc(S(=O)(=O)N2CCCCCC2)ccc1F | -18 | i | 0.13 | i | -4.4* | nt | +
CCOC(=O)c1c(-c2ccc(C)o2)csc1NC(=S)NC(=O)N(C)C | -3 | i | -0.7 | i | -3.8* | nt | i
Cc1ccc(-c2csc3nc(C)n(-n4c(C)ccc4C)c(=O)c23)o1 | -12 | i | 0.01 | i | -4* | -29 | i
CCOc1ccc(C(=O)/C=C/c2cc(OC)c(OC)c(OC)c2)cc1 | -17 | i | 0.64 | i | -4.2* | nt | +
O=C(COc1ccccc1)N1CCN(S(=O)(=O)c2cccc([N+](=O)[O-])c2)CC1 | -23 | i | -0.12 | i | -0.29 | nt | nt
COc1ccc(O)c(C2=Nc3ccccc3N=C(c3ccco3)C2)c1 | -20 | i | -0.01 | i | -0.14 | -40 | nt
Cc1cc(C(=O)CCl)c(C)n1Cc1ccco1 | -7 | i | nt | i | -6* | nt | +
O=C(CN1C(=O)S/C(=C/c2ccncc2)C1=O)N1CCOCC1 | -20 | i | -0.04 | i | -0.17 | -15 | nt
Cc1ccccc1-n1nnnc1Sc1nnnn1-c1ccccc1 | -17 | i | nt | i | -5.1* | 22 | +
O=C(/C=C/c1ccccn1)c1ccc(Br)cc1O | -15 | i | -0.04 | i | -3.7* | -7 | ?
COc1ccccc1CCc1nnc(CCC(=O)N(C)Cc2cccc3ncccc23)o1 | -26 | i | -0.2 | i | 0.71 | nt | nt
Cc1cccc(N2CCN(C(=O)Cn3sc4nc(C)cc(C)c4c3=O)CC2C)c1 (stereo not given) | -22 | i | 0.5 | i | -4.4* | nt | ?
Cc1ccccc1NC(=O)COC(=O)c1ccc(S(C)(=O)=O)c([N+](=O)[O-])c1 | -21 | i | -0.27 | i | -4.4* | -29 | +
Cc1cccc(NC(=O)c2cn(-c3ccccc3)nc2-c2ccccc2)c1 | -12 | i | nt | i | -0.25 | -10 | nt
CCN(CC)c1nc2cc(OC)ccc2cc1C#N | -15 | nt | 0.25 | i | -1 | 1 | nt
CC(=O)c1ccc(OCC(=O)NCc2ccc(F)cc2)cc1 | -12 | i | -0.31 | i | 0.4 | 29 | nt
O=C(O)CSCCOc1ccc(OCCSCC(=O)O)cc1 | -26 | i | 0.4 | i | -0.031 | 7 | nt
CC(=O)NCCc1cc2cc(C)c(C)cc2[nH]c1=O | -7 | nt | 0.7 | i | 0.89 | -55 | nt
CCCCC(O)(CCCC)C(=O)NN(C(=O)OC)c1ccc(C)cc1 | -14 | i | -0.01 | nt | 0.84 | nt | nt
COc1ccc(C(c2c(C)[nH]n(C(N)=S)c2=O)C(C#N)C#N)cc1 (stereo not given) | -18 | i | nt | i | -4.1* | 19 | +
O=C(O)CCN1C(=O)/C(=C\c2ccc(-c3nc4ccccc4s3)o2)SC1=S | 8 | ? | nt | i | -4 | 11 | i
Nc1c(C(=O)C2CC2)sc2nc(-c3ccccc3)cc(C(F)(F)F)c12 | -13 | ? | nt | ? | -6.1 | ? | i
CCCN1C/C(=C/c2ccc3c(c2)OCO3)C(=O)/C(=C/c2ccc3c(c2)OCO3)C1 | -22 | i | 0.85 | i | -4.6* | -84 | +
SMILES | Furin inhibitor | HSV replic up | Ins promoter up | Autophagy mod | Dynein transport | Insulin prom inh | Dynein inh conf
COCCCNC(=O)c1ccc2c3c(onc13)-c1ccccc1C2=O | -5 | i | nt | nt | -4.9* | nt | +
C=CCNC(=S)NNC(=O)CC12CC3CC(CC(C3)C1)C2 | -13 | i | -0.19 | nt | 1.4 | nt | nt
O=[N+]([O-])c1ccc(N2CCN(c3ccc(Cl)nn3)CC2)cc1NC1CC1 | -6 | i | nt | i | -8.4 | -276 | i
CCC(C)(C(=O)NC1CCCC1)N(C(=O)CC1NC(=O)NC1=O)c1c(C)n(C)n(-c2ccccc2)c1=O (stereo not given) | -23 | i | 0.16 | i | -0.67 | 13 | nt
COc1ccc(CCNC(=O)c2cc(C3CC3)on2)cc1OC | -12 | i | 0.21 | nt | 0.27 | nt | nt
CS(=O)(=O)c1ncc(Cl)c(C(=O)Nc2ccc3ccccc3c2)n1 | -20 | i | -0.53 | i | -4.2* | -281 | +
NC(=O)[C@@H]1CCNc2c(I)cc([N+](=O)[O-])cc2C(=O)N[C@@H](CCC(=O)O)C(=O)N[C@@H](CO)C(=O)N1 | 6 | i | 1.1 | i | 0.98 | -5 | nt
CCC1=C2CC[C@H]3C(=O)N(c4ccccc4)C(=O)[C@H]3[C@H]2[C@@]2(C)C(=NCc3ccccc3)OC(=O)N2C1=O | -28 | i | 0.28 | nt | -4.2* | nt | +
CS(=O)(=O)c1ccc(S(=O)CC(=O)Oc2ccc(Cl)cc2)c([N+](=O)[O-])c1 (stereo not given) | -23 | i | 0.23 | i | -6.5* | -240 | +
